Data from ChEMBL document CHEMBL3525900, “Pharmacokinetics, distribution, and metabolism of [14C]sunitinib in rats, monkeys, and humans” (Drug Metab Dispos, 2012).

Experiments:
[1] = Drug concentration in female albino rat eye assessed as radioactivity per gram of tissue at 20 mg/kg administered as single dose via gastric gavage measured after 6 hrs by autoradiographic analysis; format: ADME, organism-based; design: dose 20 mg/kg, dosed compound name [14C]Sunitinib; conditions: in vivo, po
How it was run: (§1)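 Sprague Dawley albino rats, ca 7-8 weeks old, dosed once by gastric gavage with [14C]sunitinib L-malate (15 mg freebase/kg, 100 µCi/kg). One male and one female killed by CO2 at 3, 6, 24, 72 and 168 h. Carcasses frozen in solid CO2/hexane, embedded and cut into 30 µm sagittal sections, then freeze-dried. Radioactivity quantified by whole-body autoradiography against standards by regression, background subtracted.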

[2] = Drug concentration in male Lister Hooded pigmented rat eye assessed as radioactivity per gram of tissue at 20 mg/kg administered as single dose via gastric gavage measured after 72 hrs by autoradiographic analysis; format: ADME, organism-based; design: dose 20 mg/kg, dosed compound name [14C]Sunitinib; conditions: in vivo, po
[3] = tested on: Stomach; experiment: Drug concentration in female albino rat stomach assessed as radioactivity per gram of tissue at 20 mg/kg administered as single dose via gastric gavage measured after 24 hrs by autoradiographic analysis; format: ADME, organism-based; design: dose 20 mg/kg, dosed compound name [14C]Sunitinib; conditions: in vivo, po
[4] = Drug concentration in male albino rat skeletal muscle assessed as radioactivity per gram of tissue at 20 mg/kg administered as single dose via gastric gavage measured after 24 hrs by autoradiographic analysis; format: ADME, organism-based; design: dose 20 mg/kg, dosed compound name [14C]Sunitinib; conditions: in vivo, po
[5] = tested on: Thymus; experiment: Drug concentration in male albino rat thymus assessed as radioactivity per gram of tissue at 20 mg/kg administered as single dose via gastric gavage measured after 24 hrs by autoradiographic analysis; format: ADME, organism-based; design: dose 20 mg/kg, dosed compound name [14C]Sunitinib; conditions: in vivo, po
[6] = tested on: Kidney; experiment: Drug concentration in female Lister Hooded pigmented rat kidney assessed as radioactivity per gram of tissue at 20 mg/kg administered as single dose via gastric gavage measured after 72 hrs by autoradiographic analysis; format: ADME, organism-based; design: dose 20 mg/kg, dosed compound name [14C]Sunitinib; conditions: in vivo, po
How it was run: (§2)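 Lister Hooded (pigmented) rats, ca 7-8 weeks old, acclimated 7 days, given [14C]sunitinib L-malate by gastric gavage at 20 mg/kg (15 mg freebase/kg, 100 µCi/kg). One male and one female killed by CO2 at 24, 72, 168 and 336 h. Carcasses frozen in solid CO2/hexane and embedded in frozen cellulose. 30 µm sagittal cryosections were freeze-dried. Tissue radioactivity measured by quantitative whole-body autoradiography against calibration standards, with background subtracted.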

[7] = tested on: Ovary; experiment: Drug concentration in female albino rat ovary assessed as radioactivity per gram of tissue at 20 mg/kg administered as single dose via gastric gavage measured after 3 hrs by autoradiographic analysis; format: ADME, organism-based, Female gonad; design: dose 20 mg/kg, dosed compound name [14C]Sunitinib; conditions: in vivo, po
How it was run: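 Sprague Dawley (albino) and Lister Hooded (pigmented) rats, ca 7-8 weeks old, 179-310 g, acclimated 7 days. Single gavage dose of [14C]sunitinib L-malate (15 mg freebase/kg, 100 µCi/kg). One male and one female killed by CO2 per time point: albino at 3, 6, 24, 72, 168 h; pigmented at 24, 72, 168, 336 h. Carcasses frozen in solid CO2/hexane, 30 µm sagittal sections freeze-dried. Tissue radioactivity read by quantitative whole-body autoradiography against regression of standards, mean background subtracted.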

[8] = tested on: Thymus; experiment: Drug concentration in female Lister Hooded pigmented rat thymus assessed as radioactivity per gram of tissue at 20 mg/kg administered as single dose via gastric gavage measured after 24 hrs by autoradiographic analysis; format: ADME, organism-based; design: dose 20 mg/kg, dosed compound name [14C]Sunitinib; conditions: in vivo, po; how it was run: as §2
[9] = Drug recovery in feces of female cynomolgus monkey at 6 mg/kg, po administered as single dose during 0 to 336 hrs by liquid scintillation counting; format: ADME, organism-based, Macaca fascicularis; design: dose 6 mg/kg, dosed compound name [14C]Sunitinib, route oral; conditions: in vivo
[10] = Drug concentration in female Lister Hooded pigmented rat uveal tract assessed as radioactivity per gram of tissue at 20 mg/kg administered as single dose via gastric gavage measured after 168 hrs by autoradiographic analysis; format: ADME, organism-based; design: dose 20 mg/kg, dosed compound name [14C]Sunitinib; conditions: in vivo, po; how it was run: as §2
[11] = tested on: Stomach; experiment: Drug concentration in male albino rat stomach assessed as radioactivity per gram of tissue at 20 mg/kg administered as single dose via gastric gavage measured after 3 hrs by autoradiographic analysis; format: ADME, organism-based; design: dose 20 mg/kg, dosed compound name [14C]Sunitinib; conditions: in vivo, po
[12] = Drug concentration in male albino rat preputial gland assessed as radioactivity per gram of tissue at 20 mg/kg administered as single dose via gastric gavage measured after 72 hrs by autoradiographic analysis; format: ADME, organism-based; design: dose 20 mg/kg, dosed compound name [14C]Sunitinib; conditions: in vivo, po
[13] = tested on: Liver; experiment: Drug concentration in male albino rat liver assessed as radioactivity per gram of tissue at 20 mg/kg administered as single dose via gastric gavage measured after 6 hrs by autoradiographic analysis; format: ADME, organism-based; design: dose 20 mg/kg, dosed compound name [14C]Sunitinib; conditions: in vivo, po
[14] = tested on: Kidney; experiment: Drug concentration in female albino rat kidney assessed as radioactivity per gram of tissue at 20 mg/kg administered as single dose via gastric gavage measured after 3 hrs by autoradiographic analysis; format: ADME, organism-based; design: dose 20 mg/kg, dosed compound name [14C]Sunitinib; conditions: in vivo, po; how it was run: as §1
[15] = tested on: Adrenal; experiment: Drug concentration in female albino rat adrenal assessed as radioactivity per gram of tissue at 20 mg/kg administered as single dose via gastric gavage measured after 72 hrs by autoradiographic analysis; format: ADME, organism-based; design: dose 20 mg/kg, dosed compound name [14C]Sunitinib; conditions: in vivo, po
How it was run: (§3)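 Sprague Dawley (albino) rats, ca 7-8 weeks old, received a single gastric-gavage dose of [14C]sunitinib L-malate at 20 mg/kg (15 mg freebase/kg, 100 µCi/kg). One animal per sex killed by CO2 at 3, 6, 24, 72 and 168 h, then frozen in CO2/hexane. 30 µm sagittal sections were cut and freeze-dried. Radioactivity per gram quantified by whole-body autoradiography using regression against standards. LOQ 0.04–0.06 µg freebase equiv/g.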

[16] = Drug concentration in female Lister Hooded pigmented rat thyroid gland assessed as radioactivity per gram of tissue at 20 mg/kg administered as single dose via gastric gavage measured after 24 hrs by autoradiographic analysis; format: ADME, organism-based; design: dose 20 mg/kg, dosed compound name [14C]Sunitinib; conditions: in vivo, po; how it was run: as §2
[17] = tested on: Spinal cord; experiment: Drug concentration in female albino rat spinal cord assessed as radioactivity per gram of tissue at 20 mg/kg administered as single dose via gastric gavage measured after 24 hrs by autoradiographic analysis; format: ADME, organism-based; design: dose 20 mg/kg, dosed compound name [14C]Sunitinib; conditions: in vivo, po
[18] = Drug concentration in female albino rat bone marrow assessed as radioactivity per gram of tissue at 20 mg/kg administered as single dose via gastric gavage measured after 24 hrs by autoradiographic analysis; format: ADME, organism-based; design: dose 20 mg/kg, dosed compound name [14C]Sunitinib; conditions: in vivo, po; how it was run: as §3
[19] = tested on: Zone of skin; experiment: Drug concentration in female albino rat abdomen skin assessed as radioactivity per gram of tissue at 20 mg/kg administered as single dose via gastric gavage measured after 24 hrs by autoradiographic analysis; format: ADME, organism-based; design: dose 20 mg/kg, dosed compound name [14C]Sunitinib; conditions: in vivo, po; how it was run: as §3
[20] = tested on: Adrenal; experiment: Drug concentration in female albino rat adrenal assessed as radioactivity per gram of tissue at 20 mg/kg administered as single dose via gastric gavage measured after 3 hrs by autoradiographic analysis; format: ADME, organism-based; design: dose 20 mg/kg, dosed compound name [14C]Sunitinib; conditions: in vivo, po; how it was run: as §3
[21] = tested on: Liver; experiment: Drug concentration in male albino rat liver assessed as radioactivity per gram of tissue at 20 mg/kg administered as single dose via gastric gavage measured after 72 hrs by autoradiographic analysis; format: ADME, organism-based; design: dose 20 mg/kg, dosed compound name [14C]Sunitinib; conditions: in vivo, po
[22] = Drug concentration in male albino rat pituitary gland assessed as radioactivity per gram of tissue at 20 mg/kg administered as single dose via gastric gavage measured after 72 hrs by autoradiographic analysis; format: ADME, organism-based; design: dose 20 mg/kg, dosed compound name [14C]Sunitinib; conditions: in vivo, po
[23] = tested on: Adrenal; experiment: Drug concentration in male Lister Hooded pigmented rat adrenal assessed as radioactivity per gram of tissue at 20 mg/kg administered as single dose via gastric gavage measured after 24 hrs by autoradiographic analysis; format: ADME, organism-based; design: dose 20 mg/kg, dosed compound name [14C]Sunitinib; conditions: in vivo, po
[24] = tested on: Rattus norvegicus; experiment: AUC (0 to infinity) as total radioactivity in female Sprague-Dawley rat plasma at 15 mg/kg, po administered as single dose by LC/MS/MS analysis; format: ADME, organism-based; design: time infinity, dose 15 mg/kg, dosed compound name [14C]Sunitinib, route oral; conditions: in vivo
How it was run: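 Single dose of [14C]sunitinib L-malate as free base, 50 µCi/kg. IV dose was 5 mg/kg by tail vein in 5 females. Oral dose was 15 mg/kg by gavage in 3 females and 3 males. Total radioactivity was by scintillation counting. […] Cmax was read from raw data, t½ by log-linear regression, AUC by linear trapezoidal rule.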

[25] = Drug concentration in male albino rat skeletal muscle assessed as radioactivity per gram of tissue at 20 mg/kg administered as single dose via gastric gavage measured after 6 hrs by autoradiographic analysis; format: ADME, organism-based; design: dose 20 mg/kg, dosed compound name [14C]Sunitinib; conditions: in vivo, po

CCN(CC)CCNC(=O)c1c(C)[nH]c(/[14CH]=C2\C(=O)Nc3ccc(F)cc32)c1C.O=C(O)C[C@H](O)C(=O)O
Radiolabel recovery [1]: 1.18 ugequiv
Radiolabel recovery [2]: 23.98 ugequiv
Radiolabel recovery [3]: 1.21 ugequiv
Radiolabel recovery [4]: 0.16 ugequiv
Radiolabel recovery [5]: 0.58 ugequiv
Radiolabel recovery [6]: 0.19 ugequiv
Radiolabel recovery [7]: 10.92 ugequiv
Radiolabel recovery [8]: 0.88 ugequiv
Radiolabel recovery [9]: 84.1%
Radiolabel recovery [10]: 276.19 ugequiv
Radiolabel recovery [11]: 10.15 ugequiv
Radiolabel recovery [12]: 0.13 ugequiv
Radiolabel recovery [13]: 10.7 ugequiv
Radiolabel recovery [14]: 16.11 ugequiv
Radiolabel recovery [15]: 1.52 ugequiv
Radiolabel recovery [16]: 0.64 ugequiv
Radiolabel recovery [17]: 0.07 ugequiv
Radiolabel recovery [18]: 1.21 ugequiv
Radiolabel recovery [19]: 4.16 ugequiv
Radiolabel recovery [20]: 29.98 ugequiv
Radiolabel recovery [21]: 0.24 ugequiv
Radiolabel recovery [22]: 2.7 ugequiv
Radiolabel recovery [23]: 4.3 ugequiv
AUC [24]: 69949 ng.Eq.hr/ml
Radiolabel recovery [25]: 2.3 ugequiv
